ChEMBL document CHEMBL4402576, “Discovery and Development of Small-Molecule Inhibitors of Glycogen Synthase” (J Med Chem, 2020)
The source made the active and inactive calls. The rule behind the calls is not given here.

Experiments:
[1] = tested on: Saccharomyces cerevisiae; experiment: Inhibition of recombinant His-tagged yeast GYS2P expressed in Escherichia coli BL21(DE3) cells assessed as enzyme activity at 300 uM using UDPG as substrate in presence of G-6-P by 14C-glucose incorporation assay relative to control; design: scale not given: the % may be the effect or the level left
[2] = Competitive inhibition of recombinant His-tagged yeast GYS2P expressed in Escherichia coli BL21(DE3) cells using UDPG as substrate in absence of G-6-P by 14C-glucose incorporation based Michaelis-Menton plot analysis; design: species or system Saccharomyces cerevisiae
In short: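 Yeast Gsy2p at 5 μg/ml in a 14C-glucose incorporation assay. UDPG was varied from 0.2 to 8 mM without G6P, and inhibitor was covaried up to 0.8 mM. Data were fitted to competitive, non-competitive and uncompetitive models, and the model was chosen by goodness of fit and residuals. Controls contained 2% (v/v) DMSO. Values are mean ± SEM of three independent experiments in duplicate.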

[3] = Inhibition of recombinant His-tagged yeast GYS2P expressed in Escherichia coli BL21(DE3) cells using UDPG as substrate in absence of G-6-P by 14C-glucose incorporation assay; design: species or system Saccharomyces cerevisiae
In short: (§1)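 His-tagged yeast Gsy2p, expressed in E. coli BL21(DE3) and purified by Ni-NTA then Q-sepharose. Radiochemical incorporation of glucose into glycogen with 0.3 mM UDPG, with or without 0.04 mM G6P. Controls contained 2% (v/v) DMSO. IC50 was fitted by four-parameter logistic. Values are mean ± SEM of at least three independent experiments in duplicate.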

[4] = species on record: Homo sapiens; experiment: Inhibition of C-terminal 6His-tagged human GYS1 delta634S8,11N mutant at 100 uM using UDPG as substrate in presence of 0.4 mM G-6-P by 14C-glucose incorporation assay relative to control
[5] = biological target: T1, Glycogen [starch] synthase, muscle (Homo sapiens, UniProt P13807); experiment: Inhibition of C-terminal 6His-tagged wild type human GYS1 using UDPG as substrate in presence of 1 mM G-6-P by 14C-glucose incorporation assay
T1 sequence (P13807 whole entry): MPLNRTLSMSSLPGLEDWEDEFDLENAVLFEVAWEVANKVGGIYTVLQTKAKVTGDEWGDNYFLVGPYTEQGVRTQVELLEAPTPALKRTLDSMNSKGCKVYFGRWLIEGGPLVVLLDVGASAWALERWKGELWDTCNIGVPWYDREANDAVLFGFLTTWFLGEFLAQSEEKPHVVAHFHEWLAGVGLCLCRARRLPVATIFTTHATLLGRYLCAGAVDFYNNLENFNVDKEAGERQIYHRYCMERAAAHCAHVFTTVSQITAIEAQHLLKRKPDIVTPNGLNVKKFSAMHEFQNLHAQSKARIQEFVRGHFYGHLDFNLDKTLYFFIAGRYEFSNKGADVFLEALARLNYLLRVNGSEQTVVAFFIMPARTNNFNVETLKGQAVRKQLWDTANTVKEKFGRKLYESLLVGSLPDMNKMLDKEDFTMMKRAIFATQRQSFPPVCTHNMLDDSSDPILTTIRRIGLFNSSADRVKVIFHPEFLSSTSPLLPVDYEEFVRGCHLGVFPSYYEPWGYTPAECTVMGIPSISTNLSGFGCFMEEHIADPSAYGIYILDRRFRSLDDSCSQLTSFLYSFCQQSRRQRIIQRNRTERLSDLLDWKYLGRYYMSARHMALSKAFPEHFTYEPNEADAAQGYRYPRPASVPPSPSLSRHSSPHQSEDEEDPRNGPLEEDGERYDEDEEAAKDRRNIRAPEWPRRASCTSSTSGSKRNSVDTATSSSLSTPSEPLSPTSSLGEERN
In short: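 Full-length wild-type hGYS1 with C-terminal 6×His tag in place of the intein-chitin binding domain, Ni-NTA purified. Glucose transfer from UDP-[14C]glucose into glycogen with 0.2 mM UDPG and 1 mM G6P. Controls contained 2% (v/v) DMSO. IC50 was fitted by four-parameter logistic. Values are mean ± SEM of at least three independent experiments in duplicate.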

[6] = Inhibition of recombinant His-tagged yeast GYS2P expressed in Escherichia coli BL21(DE3) cells using UDPG as substrate in presence of 0.04 mM G-6-P by 14C-glucose incorporation assay; design: species or system Saccharomyces cerevisiae; in short: as §1
[7] = species on record: Homo sapiens; experiment: Inhibition of C-terminal 6His-tagged human GYS1 delta634S8,11N mutant assessed as enzyme activity at 300 uM using UDPG as substrate in presence of 0.4 mM G-6-P by 14C-glucose incorporation assay relative to control; design: scale not given: the % may be the effect or the level left
[8] = Inhibition of C-terminal 6His-tagged human GYS1 delta634S8,11N mutant using UDPG as substrate in presence of 0.4 mM G-6-P by 14C-glucose incorporation assay
In short: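 Truncated hGYS1 (residues 635–737 deleted, Ser8/Ser11→Asn, C-terminal 6×His, Ni-NTA purified; activation state ~0.2). Radiolabelled glucose incorporation into glycogen with 0.2 mM UDPG and 0.4 mM G6P. Controls contained 2% (v/v) DMSO. IC50 was fitted by four-parameter logistic. Values are mean ± SEM of at least three independent experiments in duplicate.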

[9] = Competitive inhibition of recombinant His-tagged yeast GYS2P expressed in Escherichia coli BL21(DE3) cells using UDPG as substrate in presence of G-6-P by 14C-glucose incorporation based Michaelis-Menton plot analysis; design: species or system Saccharomyces cerevisiae
In short: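 Ni-NTA then Q-Sepharose purified enzyme (5 μg/ml) assayed by radiolabelled glucose transfer from UDPG into glycogen. UDPG varied 0.2–8 mM with 7.2 mM G6P, covaried against fixed inhibitor levels, 2% (v/v) DMSO throughout. Data fitted to competitive, non-competitive and uncompetitive models, chosen by goodness-of-fit and residuals. Ki given as mean ± SEM of three independent experiments in duplicate.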

[10] = biological target: T2, Glycogen [starch] synthase, muscle (Homo sapiens) (UniProt P13807); experiment: Inhibition of glycogen synthase in human HEK293 cell lysates overexpressing mouse PTG at 100 uM using 0.2 mM UDPG as substrate in presence of 1 mM G-6-P by 14C-glucose incorporation assay; type: subcellular; settings: Lysate
T2 sequence (whole entry): T1 sequence (P13807 whole entry)
In short: (§2)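 Lysates came from HEK293 cells stably expressing PTG (5.5 mM glucose αMEM, 10% FBS, hygromycin) or from Rat-1 cells (25 mM glucose DMEM, 10% FBS), grown 3–4 days to confluency. Cells were lysed by freezing, scraping and sonication in Tris/EDTA/EGTA/NaF buffer with protease inhibitors and Triton. Assays used 0.15 mg/mL (HEK293-PTG) or 0.75 mg/mL (Rat-1) lysate in 50 mM Tris-HCl pH 7.8 with 6.7 mg/ml glycogen and 2% DMSO. Read-out was [14C]glucose incorporation relative to DMSO control, in triplicate.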

[11] = biological target: T3, Glycogen [starch] synthase, muscle (Rattus norvegicus) (UniProt A2RRU1); experiment: Inhibition of glycogen synthase in rat-1 fibroblast cell lysates at 100 uM using 0.2 mM UDPG as substrate in presence of 1 mM G-6-P by 14C-glucose incorporation assay; type: subcellular; settings: Lysate; in short: as §2
T3 sequence (whole entry): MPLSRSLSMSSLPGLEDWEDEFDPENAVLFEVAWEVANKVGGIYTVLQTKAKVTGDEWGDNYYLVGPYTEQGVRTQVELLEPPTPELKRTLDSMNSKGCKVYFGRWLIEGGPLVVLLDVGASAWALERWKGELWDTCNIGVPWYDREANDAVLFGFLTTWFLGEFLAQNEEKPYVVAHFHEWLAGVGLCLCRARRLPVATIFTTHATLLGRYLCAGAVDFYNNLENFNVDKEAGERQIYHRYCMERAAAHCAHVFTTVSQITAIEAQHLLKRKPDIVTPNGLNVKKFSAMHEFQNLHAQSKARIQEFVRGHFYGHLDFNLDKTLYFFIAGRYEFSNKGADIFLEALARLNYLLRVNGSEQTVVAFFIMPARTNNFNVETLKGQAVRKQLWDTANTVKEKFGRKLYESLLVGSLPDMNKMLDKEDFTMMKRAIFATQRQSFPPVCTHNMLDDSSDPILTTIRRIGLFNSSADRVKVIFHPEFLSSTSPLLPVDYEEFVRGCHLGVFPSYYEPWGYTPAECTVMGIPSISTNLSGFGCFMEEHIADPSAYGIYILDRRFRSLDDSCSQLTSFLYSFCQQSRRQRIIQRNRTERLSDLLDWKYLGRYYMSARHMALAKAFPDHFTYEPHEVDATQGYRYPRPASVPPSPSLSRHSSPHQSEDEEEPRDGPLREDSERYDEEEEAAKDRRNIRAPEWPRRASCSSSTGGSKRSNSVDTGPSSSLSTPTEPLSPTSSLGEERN

[12] = biological target: T2, Glycogen [starch] synthase, muscle (Homo sapiens); experiment: Inhibition of C-terminal 6His-tagged wild type human GYS1 assessed as enzyme activity at 300 uM using UDPG as substrate in presence of 1 mM G-6-P by 14C-glucose incorporation assay relative to control; design: scale not given: the % may be the effect or the level left
[13] = Inhibition of recombinant yeast GYS2P Y513L mutant using UDPG as substrate in presence of 7.2 mM G-6-P by 14C-glucose incorporation assay; design: species or system Saccharomyces cerevisiae
In short: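 Yeast Gsy2p Y513L mutant, purified like the wild type. Assayed by 14C-glucose incorporation into glycogen with UDPG under saturating 7.2 mM G6P. IC50 curves used triplicate measurements, with three experiments performed.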

[14] = biological target: T2, Glycogen [starch] synthase, muscle (Homo sapiens); experiment: Inhibition of C-terminal 6His-tagged wild type human GYS1 assessed as enzyme activity at 20 uM using UDPG as substrate in presence of 1 mM G-6-P by 14C-glucose incorporation assay relative to control; design: scale not given: the % may be the effect or the level left
[15] = species on record: Homo sapiens; experiment: Inhibition of C-terminal 6His-tagged human GYS1 delta634S8,11N mutant assessed as enzyme activity at 20 uM using UDPG as substrate in presence of 0.4 mM G-6-P by 14C-glucose incorporation assay relative to control; design: scale not given: the % may be the effect or the level left
[16] = biological target: T1, Glycogen [starch] synthase, muscle; experiment: Competitive inhibition of C-terminal 6His-tagged human GYS1 using UDPG as substrate in presence of G-6-P by 14C-glucose incorporation based Michaelis-Menton plot analysis
In short: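 Radiolabel transfer from UDP-[14C]glucose into glycogen. Inhibitor and UDPG concentrations were covaried. Data were fitted to competitive, non-competitive and uncompetitive models, and the model was chosen by goodness of fit and residuals. Controls contained 2% (v/v) DMSO. Values are mean ± SEM of three independent experiments, each in duplicate.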

[17] = biological target: T2, Glycogen [starch] synthase, muscle (Homo sapiens); experiment: Inhibition of glycogen synthase in human HEK293 cell lysates overexpressing mouse PTG at 100 uM using 0.2 mM UDPG as substrate in presence of 1 mM G-6-P by 14C-glucose incorporation assay relative to control; type: subcellular; settings: Lysate; in short: as §2
[18] = tested on: Saccharomyces cerevisiae; experiment: Inhibition of recombinant His-tagged yeast GYS2P expressed in Escherichia coli BL21(DE3) cells assessed as enzyme activity at 20 uM using UDPG as substrate in presence of G-6-P by 14C-glucose incorporation assay relative to control; design: scale not given: the % may be the effect or the level left
[19] = biological target: T3, Glycogen [starch] synthase, muscle (Rattus norvegicus); experiment: Inhibition of glycogen synthase in rat-1 fibroblast cell lysates at 100 uM using 0.2 mM UDPG as substrate in presence of 1 mM G-6-P by 14C-glucose incorporation assay relative to control; type: subcellular; settings: Lysate; in short: as §2

Structure (SMILES)	Activity [1]	Ki [2]	IC50 [3]	inhibition [4]	IC50 [5]	IC50 [6]	Activity [7]	IC50 [8]	Ki [9]	inhibition [10]	inhibition [11]	Activity [12]	IC50 [13]	Activity [14]	Activity [15]	Ki [16]	inhibition [17]	Activity [18]	inhibition [19]
COc1cc(-c2c(-c3ccccc3)ncn2CCC2CCCN2C)ccc1O (racemic)	36.5%	290 µM	280 µM	> 20%	875 µM	263 µM	46.5%	161 µM	370 µM	inactive	inactive	77.1%							
Oc1ccc(-c2c(-c3ccc(O)c(O)c3O)n[nH]c2C(F)(F)F)cc1					2.75 µM	7.98 µM							33.6 µM	-0.26%	-1.01%	1.31 µM	100%	0.97%	100%
